Source: PMC11964602 (Bioactive Materials, 2025)
Read-outs that look alike come from different tables or passages of the source. Where no end group is shown, it is not given here.

Key:
[1] = system: CPB, porcine carboxypeptidase; conditions: cited from earlier work
[2] = target: SARS-CoV-2 main protease (M^pro) (SARS-CoV-2 (Wuhan-Hu-1 isolate)) (UniProt P0DTD1)
rat RBCs = assay: Hemolysis assay; format: cell-based; conditions: 62.5–1000 μg/mL, 37 °C, 30 min
Outline: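 Rat RBCs in glycine-buffered stabilizing saline were exposed to test peptide at 62.5, 125, 250, 500 or 1000 μg/mL for 30 min at 37 °C in a water bath, then centrifuged. Supernatant absorbance was read at 540 nm. RBCs in stabilizing buffer defined 0% hemolysis and 0.1% SDS (final) defined 100%.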

HUVECs [3] = assay: Wound healing assay; format: cell-based, human; conditions: 25 μg/mL, 8 h, vs control
Outline: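 A confluent HUVEC monolayer was scratched with a sterile 200 μL pipette tip and debris washed off with PBS. Medium containing peptide at 25 μg/mL was added, and cells migrated 8 h at 37 °C. Bright-field images were taken at 0 and 8 h and wound areas measured by image analysis. Percent closure was computed from initial area minus 8-h area. Three experiments were run, each in triplicate wells.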

NIH/3T3 = assay: Cytotoxicity assay; format: cell-based, mouse; conditions: NIH/3T3; 6.25–50 μg/mL; 24 h
Outline: (§1)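 Cells seeded at 10,000 per well and grown 24 h. They were then given medium containing 6.25–50 μg/mL peptide, with medium alone as control, for 24 h at 37 °C, 5% CO2. CCK-8 reagent was added and incubated 1 h at 37 °C, and absorbance read at 450 nm. Cytotoxicity was calculated from the OD values.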

Cytotoxicity assay [4] = format: cell-based, mouse
Outline: as §1

HUVECs [5] = assay: Cytotoxicity assay; format: cell-based, human; conditions: HUVECs; 6.25–50 μg/mL; 24 h
Outline: as §1

Cytotoxicity assay [6] = format: cell-based, human
Outline: as §1

HUVECs [7] = assay: Tube formation assay with H2O2-generated ROS; format: cell-based, human; conditions: 25 μg/mL, 24 h
Outline: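 Confluent HUVECs were harvested and seeded at 1 × 10^4 cells per chamber on basement membrane matrix (Geltrex)-coated chamber slides. ROS groups received H2O2 (200 μM solution). Parent and metabolite peptides were each at 25 μg/mL in medium. After 24 h incubation, tubular networks were imaged by bright-field microscopy and tube parameters quantified by image analysis.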

[8] = target: T1, SARS-CoV-2 main protease (M^pro) (SARS-CoV-2 (Wuhan-Hu-1 isolate), UniProt P0DTD1); assay: ITC
[9] = target: T1, SARS-CoV-2 main protease (M^pro); assay: cell-based or functional assay

Ac-Tβ4_31-43: peptide metabolite of Ac-Tβ4, amino acids 31-43 (KETIEQEKQAGES; Thymosin beta-4; UniProt P62328 32-44, looked up, fragment)
detected as metabolite of Ac-Tβ4: CPB [1]: D ^a

FDKS peptide
IC50 of inhibition of SARS-CoV-2 M^pro, FRET-based enzymatic assay [2]: 63.2 µM

CC[C@H](C)[C@H](NC(=O)[C@H](CCC(=O)O)NC(=O)[C@H](C)NC(=O)[C@H](CCSC)NC(=O)[C@H](CC(=O)O)NC(=O)[C@@H]1CCCN1C(=O)[C@H](CCCCN)NC(=O)[C@H](CC(=O)O)NC(=O)[C@H](CO)NC(C)=O)C(=O)N[C@@H](CCC(=O)O)C(=O)N[C@@H](CCCCN)C(=O)N[C@@H](Cc1ccccc1)C(=O)N[C@@H](CC(=O)O)C(=O)N[C@@H](CCCCN)C(=O)N[C@@H](CO)C(=O)N[C@@H](CCCCN)C(=O)N[C@@H](CC(C)C)C(=O)N[C@@H](CCCCN)C(=O)N[C@@H](CCCCN)C(=O)N[C@H](C(=O)N[C@@H](CCC(=O)O)C(=O)N[C@H](C(=O)N[C@@H](CCC(N)=O)C(=O)N[C@@H](CCC(=O)O)C(=O)N[C@@H](CCCCN)C(=O)N[C@@H](CC(N)=O)C(=O)N1CCC[C@H]1C(=O)N[C@@H](CC(C)C)C(=O)N1CCC[C@H]1C(=O)N[C@@H](CO)C(=O)N[C@@H](CCCCN)C(=O)N[C@@H](CCC(=O)O)C(=O)N[C@H](C(=O)N[C@H](C(=O)N[C@@H](CCC(=O)O)C(=O)N[C@@H](CCC(N)=O)C(=O)N[C@@H](CCC(=O)O)C(=O)N[C@@H](CCCCN)C(=O)N[C@@H](CCC(N)=O)C(=O)N[C@@H](C)C(=O)NCC(=O)N[C@@H](CCC(=O)O)C(=O)N[C@@H](CO)C(=O)O)[C@@H](C)CC)[C@@H](C)O)[C@@H](C)O)[C@@H](C)O [Ac-Tβ4, Acetyl-thymosin β4]
hemolytic activity, OD values compared to 0.1 % SDS (rat RBCs): < 1.5% | wound closure (HUVECs [3]): significantly enhanced wound closure | cytotoxicity (NIH/3T3): No cytotoxicity | viability (Cytotoxicity assay [4]): > 90% | cytotoxicity (HUVECs [5]): No cytotoxicity | viability (Cytotoxicity assay [6]): > 90% | tube formation under H2O2 (ROS scavenging) (HUVECs [7]): failed to mitigate ROS-induced damage

Ac-SDKPDMAEIEKFDK [Ac-Tβ_(1-14), acetyl-thymosin β4 (amino acids 1-14)]
Kd [8]: 19.4 µM | dH [8]: 40.3 kcal/mol | stoichiometry N [8]: 1.05 | IC50 of inhibition of SARS-CoV-2 M^pro, FRET-based enzymatic assay [9]: 26.1 µM

Ac-SDKPDMAEIEKFDKSKL [Ac-Tβ_(1-17), acetyl-thymosin β4 (amino acid 1-17)]
Kd [8]: 22 µM | dH [8]: -11.4 kcal/mol | stoichiometry N [8]: 0.87 | IC50 of inhibition of SARS-CoV-2 M^pro, FRET-based enzymatic assay [9]: 22.4 µM
